In ChEMBL document CHEMBL1143574, “N-[18F] fluoroethylpiperidin-4ylmethyl acetate, a novel lipophilic acetylcholine analogue for PET measurement of brain acetylcholinesterase activity” (J Med Chem, 2005):

Assays:
[1] = molecular target: T1, Acetylcholinesterase (Rattus norvegicus) (UniProt P37136); test: Specificity for rat brain acetylcholinesterase as rate of hydrolysis using BW284c51
T1 sequence (whole entry): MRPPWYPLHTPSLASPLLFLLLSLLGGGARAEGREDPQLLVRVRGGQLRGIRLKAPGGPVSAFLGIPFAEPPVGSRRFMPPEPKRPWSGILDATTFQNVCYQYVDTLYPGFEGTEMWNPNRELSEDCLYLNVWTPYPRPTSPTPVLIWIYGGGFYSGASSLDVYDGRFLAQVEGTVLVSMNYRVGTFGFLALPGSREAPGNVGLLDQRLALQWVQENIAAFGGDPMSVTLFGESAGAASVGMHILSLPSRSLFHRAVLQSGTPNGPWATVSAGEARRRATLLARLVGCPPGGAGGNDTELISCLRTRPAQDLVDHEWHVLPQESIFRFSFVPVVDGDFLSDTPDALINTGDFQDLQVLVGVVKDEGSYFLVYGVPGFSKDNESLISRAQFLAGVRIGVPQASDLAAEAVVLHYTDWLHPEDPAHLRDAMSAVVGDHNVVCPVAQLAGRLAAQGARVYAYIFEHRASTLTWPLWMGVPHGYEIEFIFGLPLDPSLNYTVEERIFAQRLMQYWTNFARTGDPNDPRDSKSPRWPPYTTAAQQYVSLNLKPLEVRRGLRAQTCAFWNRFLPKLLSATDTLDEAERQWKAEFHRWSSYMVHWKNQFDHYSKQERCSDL
Outline: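 Rat cerebral cortex homogenate (Wistar, male, 8 wk, n=3) in 0.1 M phosphate buffer pH 7.4, run with labeled ester (15 kBq) with or without BW284c51 (30 nM). Hydrolysis rate measured by TLC and phosphor imaging of remaining ester. Specificity = […].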

[2] = First-order hydrolysis rate constant in rat cerebral cortical homogenate at a unit tissue concentration (g/mL) without inhibitor; format: ADME, tissue-based
Outline: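 Rat (Wistar, male, 8 wk, 210-230 g, n=3) cerebral cortex homogenized in ice-cold 0.1 M phosphate buffer pH 7.4 and diluted. Labeled ester (15 kBq) added to start reaction. Unchanged ester and metabolite separated by TLC and quantified by phosphor imaging. Rate = −ln(A2/A1)/(T2−T1)/C. Statistics by Games-Howell test.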

[3] = (§1) Partition coefficient (logP) measured in a mixture of 1-octanol/phosphate buffer (0.1 M, pH 7.4); format: physicochemical
Outline: (§2)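 Labeled ester or metabolite added to 1:1 1-octanol/0.1 M phosphate buffer pH 7.4, shaken vigorously, equilibrated 1 h at room temperature. Phase radioactivity counted by gamma or liquid scintillation counter, purity checked by TLC. Value = organic/aqueous concentration ratio.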

[4] = as §1; format: physicochemical; outline: as §2; remark: listed apart in the source
[5] = tested as the 11C-labelled form
[6] = tested as the 18F-labelled form

Structure (SMILES) | Specificity [1, 5] | Specificity [1, 6] | Total rate [2] | logD [3] | logD [4]
CC(=O)OC1CCN(C)CC1 | 97% |  |  |  | 
CCC(=O)OC1CCN(C)CC1 | 82% |  |  |  | 
CC(=O)OC1CCN(CCF)CC1 |  | 65% |  |  | 
CC(=O)OC1CCN(CC[18F])CC1 |  |  | 0.1 min⁻¹ | -1.9 | -0.11
CC(=O)OCC1CCN(CCF)CC1 |  | 86% |  |  | 
CC(=O)OCC1CCN(CC[18F])CC1 |  |  | 1.67 min⁻¹ | -1.3 | 0.04
CC(=O)OC1CCN([11CH3])CC1 |  |  | 1.73 min⁻¹ | -2.2 | -0.3
CCC(=O)OC1CCN([11CH3])CC1 |  |  | 0.41 min⁻¹ | -2.2 | -0.22
